Experimental data reported in ChEMBL document CHEMBL3994644, “Discovery of AAT-008, a novel, potent, and selective prostaglandin EP4 receptor antagonist” (Bioorg Med Chem Lett, 2017).
In brackets after ≈: the same amount, converted by molar mass.

Experiments:
[1] = Volume of distribution at steady state in cynomolgus monkey at 1 mg/kg, iv; type: ADME, organism-based, Macaca fascicularis; conditions: in vivo, read-out: Vdss
Procedure, shortened: (§1)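 A single intravenous injection at 1 mg/kg was given. Plasma concentration–time data gave total clearance (CL_total, mL/min/kg) and steady-state volume of distribution (Vd_ss, L/kg). Values are mean SD of N = 4 animals per species.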

[2] = Cmax in cynomolgus monkey at 1 mg/kg, po; type: ADME, organism-based, Macaca fascicularis; parameters: dose 1 mg/kg, route oral; conditions: in vivo
Procedure, shortened: (§2)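 Single 1 mg/kg dose given IV or PO to rats, dogs and monkeys. Plasma pharmacokinetic parameters were derived and reported as mean SD, N = 4.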

[3] = Solubility of the compound in pH 5.8 water for injection; type: physicochemical
Thromboxane A2 receptor = molecular target: T1, Thromboxane A2 receptor (Homo sapiens, UniProt P21731); assay: Antagonist activity at human platelet TP receptor
T1 sequence (P21731 whole entry): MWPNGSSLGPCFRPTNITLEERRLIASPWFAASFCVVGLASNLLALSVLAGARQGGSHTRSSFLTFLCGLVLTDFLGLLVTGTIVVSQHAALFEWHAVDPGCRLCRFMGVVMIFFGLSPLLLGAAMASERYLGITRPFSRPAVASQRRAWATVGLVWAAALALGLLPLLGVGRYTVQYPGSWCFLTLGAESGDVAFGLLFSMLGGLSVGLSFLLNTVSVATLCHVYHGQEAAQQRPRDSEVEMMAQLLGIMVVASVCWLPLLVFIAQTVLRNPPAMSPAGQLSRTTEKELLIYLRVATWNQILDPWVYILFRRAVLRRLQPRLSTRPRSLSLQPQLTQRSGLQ

[4] = AUC (0 to infinity) in Beagle dog at 1 mg/kg, iv; type: ADME, organism-based, Canis lupus familiaris; parameters: dose 1 mg/kg, time infinity, route intravenous; conditions: in vivo; procedure, shortened: as §2
[5] = Oral bioavailability in Beagle dog at 1 mg/kg; type: ADME, organism-based, Canis lupus familiaris; conditions: in vivo; procedure, shortened: as §2
[6] = Total clearance in Sprague-Dawley rat at 1 mg/kg, iv; type: ADME, organism-based; conditions: in vivo; procedure, shortened: as §1
CYP3A = assay: Inhibition of CYP3A (unknown origin) at 1 uM relative to control; type: ADME; conditions: human
Procedure, shortened: (§3)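 CYP1A, CYP2C9, CYP2C19, CYP2D6 and CYP3A activities were each tested with 1 µM test article. Results are given as percent inhibition of enzyme activity.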

[7] = Lipophilicity, log D of the compound at pH 6.5; type: physicochemical; conditions: buffer
[8] = Volume of distribution at steady state in Sprague-Dawley rat at 1 mg/kg, iv; type: ADME, organism-based; conditions: in vivo, read-out: Vdss; procedure, shortened: as §1
[9] = molecular target: Prostaglandin E2 receptor EP2 subtype (Homo sapiens, UniProt P43116); assay: Antagonist activity at human EP2 receptor
Chain of Prostaglandin E2 receptor EP2 subtype (P43116 whole entry): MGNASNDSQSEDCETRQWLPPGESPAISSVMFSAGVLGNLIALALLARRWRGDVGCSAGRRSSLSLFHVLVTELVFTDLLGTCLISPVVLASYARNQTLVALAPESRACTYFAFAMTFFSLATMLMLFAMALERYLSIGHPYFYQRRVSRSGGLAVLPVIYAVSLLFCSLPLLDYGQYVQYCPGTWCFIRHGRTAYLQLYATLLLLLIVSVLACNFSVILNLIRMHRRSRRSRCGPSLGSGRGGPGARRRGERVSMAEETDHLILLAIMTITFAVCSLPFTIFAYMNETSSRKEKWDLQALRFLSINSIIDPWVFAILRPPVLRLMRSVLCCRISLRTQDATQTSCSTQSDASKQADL

[10] = Half life in human liver microsomes; type: ADME, microsome
[11] = AUC (0 to infinity) in Sprague-Dawley rat at 1 mg/kg, po; type: ADME, organism-based; parameters: dose 1 mg/kg, route oral, time infinity; conditions: in vivo; procedure, shortened: as §2
[12] = Apparent permeability from apical to basolateral side in human Caco2 cells; type: ADME, cell-based; conditions: Caco-2
Procedure, shortened: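 Caco-2 monolayer permeability (Papp, apical to basolateral) was measured under constant pH, with the apical side at pH 6.5 and the basolateral side at pH 7.4.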

[13] = Solubility of the compound in pH 1.2 simulated gastric fluid; type: physicochemical
[14] = Cmax in Sprague-Dawley rat at 1 mg/kg, po; type: ADME, organism-based; parameters: dose 1 mg/kg, route oral; conditions: in vivo; procedure, shortened: as §2
[15] = Lipophilicity, log D of the compound at pH 7.4; type: physicochemical; conditions: buffer
[16] = Lipophilicity, log D of the compound at pH 1.2; type: physicochemical; conditions: buffer
CYP2C9 = CYP2C9 (Homo sapiens, UniProt P11712); assay: Inhibition of CYP2C9 (unknown origin) at 1 uM relative to control; type: ADME; procedure, shortened: as §3
Chain of CYP2C9 (P11712 whole entry): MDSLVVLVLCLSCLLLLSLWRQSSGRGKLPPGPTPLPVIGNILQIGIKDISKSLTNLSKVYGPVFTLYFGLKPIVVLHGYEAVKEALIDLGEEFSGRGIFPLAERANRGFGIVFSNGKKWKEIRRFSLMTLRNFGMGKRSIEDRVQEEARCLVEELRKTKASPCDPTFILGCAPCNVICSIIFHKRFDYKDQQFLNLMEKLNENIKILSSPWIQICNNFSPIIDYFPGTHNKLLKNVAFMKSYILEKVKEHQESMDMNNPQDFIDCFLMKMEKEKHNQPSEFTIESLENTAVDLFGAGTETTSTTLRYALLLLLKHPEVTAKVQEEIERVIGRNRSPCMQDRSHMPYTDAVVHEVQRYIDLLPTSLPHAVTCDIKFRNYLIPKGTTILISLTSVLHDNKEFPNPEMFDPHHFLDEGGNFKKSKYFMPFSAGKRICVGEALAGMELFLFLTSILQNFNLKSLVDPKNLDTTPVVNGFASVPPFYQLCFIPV

[17] = Total clearance in cynomolgus monkey at 1 mg/kg, iv; type: ADME, organism-based, Macaca fascicularis; conditions: in vivo; procedure, shortened: as §1
CYP1A = assay: Inhibition of CYP1A (unknown origin) at 1 uM relative to control; type: ADME; conditions: human; procedure, shortened: as §3
[18] = AUC (0 to infinity) in cynomolgus monkey at 1 mg/kg, iv; type: ADME, organism-based, Macaca fascicularis; parameters: dose 1 mg/kg, route intravenous, time infinity; conditions: in vivo; procedure, shortened: as §2
[19] = Oral bioavailability in cynomolgus monkey at 1 mg/kg; type: ADME, organism-based, Macaca fascicularis; conditions: in vivo; procedure, shortened: as §2
[20] = molecular target: Prostaglandin E receptor 4 (Canis lupus familiaris, UniProt Q9TU16); assay: Antagonist activity at dog recombinant EP4 receptor
Chain of Prostaglandin E receptor 4 (Q9TU16 whole entry): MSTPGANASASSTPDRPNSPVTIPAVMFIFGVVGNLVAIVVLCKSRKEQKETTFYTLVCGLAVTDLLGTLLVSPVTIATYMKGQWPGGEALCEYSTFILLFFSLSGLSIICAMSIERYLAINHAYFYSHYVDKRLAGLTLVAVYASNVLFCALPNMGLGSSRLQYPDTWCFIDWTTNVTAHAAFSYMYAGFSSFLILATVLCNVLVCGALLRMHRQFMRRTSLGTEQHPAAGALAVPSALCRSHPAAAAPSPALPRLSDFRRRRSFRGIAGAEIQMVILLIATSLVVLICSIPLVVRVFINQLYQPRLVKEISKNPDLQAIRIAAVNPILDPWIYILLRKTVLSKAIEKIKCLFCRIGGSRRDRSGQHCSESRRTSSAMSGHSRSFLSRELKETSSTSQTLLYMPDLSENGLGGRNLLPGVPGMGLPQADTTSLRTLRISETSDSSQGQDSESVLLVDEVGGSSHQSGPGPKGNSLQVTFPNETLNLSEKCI

[21] = Solubility of the compound in pH 6.5 PBS; type: physicochemical
[22] = Half life in hepatocytes (unknown origin); type: ADME, cell-based, Hepatocyte
[23] = Tmax in Beagle dog at 1 mg/kg, po; type: ADME, organism-based, Canis lupus familiaris; conditions: in vivo; procedure, shortened: as §2
[24] = Elimination half life in Sprague-Dawley rat at 1 mg/kg, iv; type: ADME, organism-based; conditions: in vivo, read-out: beta t1/2 (converted); procedure, shortened: as §2
[25] = Elimination half life in Sprague-Dawley rat at 1 mg/kg, po; type: ADME, organism-based; conditions: in vivo, read-out: beta t1/2 (converted); procedure, shortened: as §2
Rattus norvegicus = assay: Analgesic activity in po dosed rat assessed as inhibition of carrageenan-induced mechanical hyperalgesia measured at 1 hr post dose; type: functional
Procedure, shortened: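 Rats dosed orally. Mechanical hyperalgesia was induced with carrageenan and assessed 1 h post dose. The value is the minimum effective dose (MED, mg/kg PO).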

[26] = Volume of distribution at steady state in Beagle dog at 1 mg/kg, iv; type: ADME, organism-based, Canis lupus familiaris; conditions: in vivo, read-out: Vdss; procedure, shortened: as §1
CYP2C19 = CYP2C19 (Homo sapiens, UniProt P33261); assay: Inhibition of CYP2C19 (unknown origin) at 1 uM relative to control; type: ADME; procedure, shortened: as §3
Chain of CYP2C19 (P33261 whole entry): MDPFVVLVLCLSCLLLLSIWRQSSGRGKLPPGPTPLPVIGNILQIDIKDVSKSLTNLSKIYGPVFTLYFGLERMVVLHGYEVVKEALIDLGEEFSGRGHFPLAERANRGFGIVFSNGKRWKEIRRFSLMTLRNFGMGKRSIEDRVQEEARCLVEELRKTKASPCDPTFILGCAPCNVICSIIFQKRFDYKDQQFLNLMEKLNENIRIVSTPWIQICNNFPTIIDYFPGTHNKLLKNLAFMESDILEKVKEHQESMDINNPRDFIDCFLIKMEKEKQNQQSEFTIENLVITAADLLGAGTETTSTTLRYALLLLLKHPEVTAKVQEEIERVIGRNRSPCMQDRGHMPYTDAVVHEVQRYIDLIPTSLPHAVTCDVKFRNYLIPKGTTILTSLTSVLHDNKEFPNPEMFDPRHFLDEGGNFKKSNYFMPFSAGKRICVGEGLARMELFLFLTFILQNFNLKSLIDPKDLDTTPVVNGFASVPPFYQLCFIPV

[27] = Elimination half life in Beagle dog at 1 mg/kg, iv; type: ADME, organism-based, Canis lupus familiaris; conditions: in vivo, read-out: beta t1/2 (converted); procedure, shortened: as §2
[28] = Elimination half life in Beagle dog at 1 mg/kg, po; type: ADME, organism-based, Canis lupus familiaris; conditions: in vivo, read-out: beta t1/2 (converted); procedure, shortened: as §2
[29] = Cmax in Beagle dog at 1 mg/kg, po; type: ADME, organism-based, Canis lupus familiaris; parameters: dose 1 mg/kg, route oral; conditions: in vivo; procedure, shortened: as §2
[30] = AUC (0 to infinity) in cynomolgus monkey at 1 mg/kg, po; type: ADME, organism-based, Macaca fascicularis; parameters: dose 1 mg/kg, time infinity, route oral; conditions: in vivo; procedure, shortened: as §2
[31] = Tmax in Sprague-Dawley rat at 1 mg/kg, po; type: ADME, organism-based; conditions: in vivo
Procedure, shortened: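 Oral administration of the compound; Tmax is from plasma concentration–time profiles. Values are mean SD of N = 4 animals per species.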

Prostacyclin receptor = Prostacyclin receptor (Homo sapiens, UniProt P43119); assay: Antagonist activity at human IP receptor
Chain of Prostacyclin receptor (P43119 whole entry): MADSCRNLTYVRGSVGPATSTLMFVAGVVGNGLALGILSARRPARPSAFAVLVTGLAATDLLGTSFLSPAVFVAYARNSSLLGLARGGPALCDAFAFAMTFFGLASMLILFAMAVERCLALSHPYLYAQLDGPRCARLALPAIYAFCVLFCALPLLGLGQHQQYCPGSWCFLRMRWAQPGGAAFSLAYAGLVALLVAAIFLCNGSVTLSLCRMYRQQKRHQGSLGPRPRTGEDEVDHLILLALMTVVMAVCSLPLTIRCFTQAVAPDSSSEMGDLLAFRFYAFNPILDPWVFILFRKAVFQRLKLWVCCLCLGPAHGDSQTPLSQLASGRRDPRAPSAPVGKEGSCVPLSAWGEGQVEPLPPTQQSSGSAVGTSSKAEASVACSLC

[32] = molecular target: T2, Prostaglandin E2 receptor EP1 subtype (Homo sapiens, UniProt P34995); assay: Antagonist activity at human EP1 receptor
T2 sequence (P34995 whole entry): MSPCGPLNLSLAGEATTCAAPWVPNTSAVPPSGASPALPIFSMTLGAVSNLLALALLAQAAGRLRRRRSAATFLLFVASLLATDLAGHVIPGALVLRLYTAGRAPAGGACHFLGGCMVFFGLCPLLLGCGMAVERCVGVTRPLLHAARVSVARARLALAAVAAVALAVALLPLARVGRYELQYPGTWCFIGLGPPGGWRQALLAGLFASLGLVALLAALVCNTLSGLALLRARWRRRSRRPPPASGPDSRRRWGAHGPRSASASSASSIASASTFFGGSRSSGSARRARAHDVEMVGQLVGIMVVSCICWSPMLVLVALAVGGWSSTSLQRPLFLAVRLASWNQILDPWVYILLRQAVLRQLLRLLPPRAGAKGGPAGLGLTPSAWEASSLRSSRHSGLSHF

[33] = Elimination half life in cynomolgus monkey at 1 mg/kg, iv; type: ADME, organism-based, Macaca fascicularis; conditions: in vivo, read-out: beta t1/2 (converted); procedure, shortened: as §2

Which Vd [1] does the source give for C[C@H](NC(=O)c1cc(Cl)cnc1Oc1cccc(F)c1)c1ccc(C(=O)O)cc1 here?
The Vd was 4.7 L/kg.

What about the Cmax [2] of the same compound?
Its Cmax is 76 ng/mL.

And the solubility [3]?
The solubility was 4.3 µg/mL (≈ 10.4 µM).

And the Ki (Thromboxane A2 receptor)?
The Ki was greater than 6000 nM.

What about the AUC(0-inf) [4] of the same compound?
Its AUC(0-inf) is 7490 ng·h/mL.

What about the bioavailability [5] of the same compound?
The bioavailability was 80.6%.

And the clearance [6]?
The clearance was 1.75 mL/min/kg.

And the inhibition at 1 µM (CYP3A)?
Its inhibition at 1 µM is less than 5%.

And the logD [7]?
Its logD is 1.5.

What about the Vd [8] of the same compound?
Its Vd is 0.593 L/kg.

And the IC50 [9]?
The IC50 was 1890 nM.

And the Ki [9]?
The Ki was 1840 nM.

What about the half-life [10] of the same compound?
Its half-life is greater than 2 h.

And the AUC(0-inf) [11]?
The AUC(0-inf) was 7090 ng·h/mL.

And the Papp A→B [12]?
Its Papp A→B is 20.1 ×10⁻⁶ cm/s.

And the solubility [13]?
Its solubility is 0.29 µg/mL (≈ 0.699 µM).

What about the Cmax [14] of the same compound?
Its Cmax is 994 ng/mL.

What about the logD [15] of the same compound?
The logD was 0.7.

What about the logD [16] of the same compound?
Its logD is 3.8.

And the inhibition at 1 µM (CYP2C9)?
Its inhibition at 1 µM is less than 5%.

What about the clearance [17] of the same compound?
The clearance was 5.31 mL/min/kg.

And the inhibition at 1 µM (CYP1A)?
Its inhibition at 1 µM is less than 5%.

And the AUC(0-inf) [18]?
Its AUC(0-inf) is 3390 ng·h/mL.

And the bioavailability [19]?
Its bioavailability is 73.3%.

And the Ki [20]?
Its Ki is 38 nM.

What about the solubility [21] of the same compound?
Its solubility is 73 µg/mL (≈ 176 µM).

And the half-life [22]?
The half-life was greater than 6 h.

And the Tmax [23]?
Its Tmax is 0.438 h.

What about the half-life [24] of the same compound?
The half-life was 4.59 h.

What about the half-life [25] of the same compound?
The half-life was 3.71 h.

What about the inhibition (Rattus norvegicus) of the same compound?
The inhibition was “Dose-dependent effect”.

What about the minimal effective dose (Rattus norvegicus; read-out: MED) of the same compound?
The minimal effective dose was 1 mg/kg.

And the Vd [26]?
Its Vd is 1.21 L/kg.

What about the inhibition at 1 µM (CYP2C19) of the same compound?
The inhibition at 1 µM was less than 5%.

What about the half-life [27] of the same compound?
Its half-life is 8.43 h.

And the half-life [28]?
The half-life was 7.95 h.

And the Cmax [29]?
The Cmax was 1450 ng/mL.

What about the AUC(0-inf) [30] of the same compound?
The AUC(0-inf) was 2460 ng·h/mL.

What about the Tmax [31] of the same compound?
Its Tmax is 0.75 h.

What about the Ki (Prostacyclin receptor) of the same compound?
Its Ki is greater than 6000 nM.

And the IC50 [32]?
Its IC50 is greater than 20000 nM.

And the Ki [32]?
Its Ki is greater than 6000 nM.

And the half-life [33]?
The half-life was 14.5 h.
